Source: ChEMBL document CHEMBL1131103, “Synthesis and biological evaluation of 2-acyl analogues of paclitaxel (Taxol)” (J Med Chem, 1998)

Experiments:
Burkitts lymphoma cell = test: Cytotoxic activity against was measured human Burkitt lymphoma cell lines.; type: functional, cell-based
Outline: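 CA46 Burkitt lymphoma cells in 5.0-mL suspension culture, counted after 24 h at 37 °C under 5% CO₂. IC₅₀ = drug concentration halving the increase in cell number. Highest concentration 100 nM. At least two independent experiments.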

[1] = test system: Panel colon (Carcinoma cell lines); test: Cytotoxic activity was measured against human colon carcinoma cell lines; type: functional, cell-based
Outline: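 HCT116 colon carcinoma monolayers in 96-well plates, 48 h at 37 °C under 5% CO₂. Cell protein measured. IC₅₀ = concentration giving 50% inhibition of the increase in cell protein.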

Bos taurus [2] = organism: Bos taurus; test: Polymerizing activity of tubulin in glutamate against bovine brain tubulin homogenate was measured at 0.4 M concentrations; type: functional
Outline: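 Purified, electrophoretically homogeneous bovine brain tubulin assembled at room temperature without GTP or Mg²⁺ in 0.4 M monosodium glutamate (from 2 M stock, pH 6.6). Polymer pelleted by centrifugation. IC₅₀ = drug concentration lowering supernatant protein by 50% versus no-drug control. Up to 40 µM. At least three independent experiments, or at least two where IC₅₀ exceeded 40 µM.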

ptx-10/22 = test: Relative resistance was measured against human paclitaxel-resistant cell lines; type: functional, cell-based; details: 1A9(PTX22)
[3] = test system: Panel ovarian (Carcinoma cell lines); test: Cytotoxic activity was measured against human Ovarian carcinoma cell lines; type: functional, cell-based
Outline: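 Ovarian carcinoma line 1A9, a subclone of A2780, grown as monolayers in 96-well plates for 96 h at 37 °C, 5% CO₂. Cell protein quantitated (Skehan method). IC₅₀ = concentration inhibiting the increase in cell protein by 50%.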

Bos taurus [4] = organism: Bos taurus; test: Polymerizing activity of microtubule protein against the twice cycled microtubule protein; type: functional
Outline: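 Twice-cycled microtubule protein, stored in liquid nitrogen, at 1.0 mg/mL final in 0.1 M MES, 1 mM EGTA, 0.5 mM MgCl₂, pH 6.6, 37 °C, no GTP. Compound at 2.5, 5.0 and 10 µM. Absorbance read every 10 s and initial linear slopes taken. EC0.01 = interpolated concentration giving an initial slope of 0.01 A unit/min.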

Bos taurus [5] = organism: Bos taurus; test: Polymerizing activity of tubulin in glutamate against bovine brain tubulin homogenate was measured at 0.8M concentrations; type: functional
Outline: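 Bovine brain tubulin, purified to electrophoretic homogeneity, in 0.8 M monosodium glutamate (from 2 M stock, pH 6.6), room temperature, no GTP. Polymer removed by centrifugation. IC₅₀ = concentration reducing supernatant protein by 50% relative to drug-free control. Maximum 40 µM. At least three independent experiments, or at least two for IC₅₀ over 40 µM.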

SMILES | IC50 (Burkitts lymphoma cell) | IC50 [1] | IC50 (Bos taurus [2]) | relative resistance (ptx-10/22) | IC50 [3] | EC0.01 (relative to paclitaxel) (Bos taurus [4]) | IC50 (Bos taurus [5])
COc1ccc(OC)c(C(=O)O[C@H]2[C@@H]3[C@]4(OC(C)=O)CO[C@@H]4C[C@H](O)[C@@]3(C)C(=O)[C@H](OC(C)=O)C3=C(C)[C@@H](OC(=O)[C@H](O)[C@@H](NC(=O)c4ccccc4)c4ccccc4)C[C@]2(O)C3(C)C)c1 | 0.67 relative to paclitaxel | 0.14 relative to paclitaxel | 0.2 relative to paclitaxel | 0.76 | 0.12 relative to paclitaxel | 0.5 | –
CC(=O)O[C@H]1C(=O)[C@@]2(C)[C@H]([C@H](OC(=O)c3ccc(Cl)c(Cl)c3)[C@]3(O)C[C@H](OC(=O)[C@H](O)[C@@H](NC(=O)c4ccccc4)c4ccccc4)C(C)=C1C3(C)C)[C@]1(OC(C)=O)CO[C@@H]1C[C@@H]2O | – | 0.77 relative to paclitaxel | 0.41 relative to paclitaxel | 0.27 | 1 relative to paclitaxel | 0.76 | –
CC(=O)O[C@H]1C(=O)[C@@]2(C)[C@H]([C@H](OC(=O)c3cc([N+](=O)[O-])cc([N+](=O)[O-])c3)[C@]3(O)C[C@H](OC(=O)[C@H](O)[C@@H](NC(=O)c4ccccc4)c4ccccc4)C(C)=C1C3(C)C)[C@]1(OC(C)=O)CO[C@@H]1C[C@@H]2O | 2.3 relative to paclitaxel | 3.1 relative to paclitaxel | > 1.7 relative to paclitaxel | – | 20 relative to paclitaxel | 4.2 | > 8.9 relative to paclitaxel
CC(=O)O[C@H]1C(=O)[C@@]2(C)[C@H]([C@H](OC(=O)c3cccc(N=[N+]=[N-])c3)[C@]3(O)C[C@H](OC(=O)[C@H](O)[C@@H](NC(=O)c4ccccc4)c4ccccc4)C(C)=C1C3(C)C)[C@]1(OC(C)=O)CO[C@@H]1C[C@@H]2O | 0.17 relative to paclitaxel | 1.4 relative to paclitaxel | 0.2 relative to paclitaxel | 0.27 | 0.18 relative to paclitaxel | 0.37 | –
CC(=O)O[C@H]1C(=O)[C@@]2(C)[C@H]([C@H](OC(=O)c3cccc(Cl)c3)[C@]3(O)C[C@H](OC(=O)[C@H](O)[C@@H](NC(=O)c4ccccc4)c4ccccc4)C(C)=C1C3(C)C)[C@]1(OC(C)=O)CO[C@@H]1C[C@@H]2O | 0.67 relative to paclitaxel | 1.7 relative to paclitaxel | 0.3 relative to paclitaxel | 2.9 | 0.05 relative to paclitaxel | 0.92 | –
COc1cccc(C(=O)O[C@H]2[C@@H]3[C@]4(OC(C)=O)CO[C@@H]4C[C@H](O)[C@@]3(C)C(=O)[C@H](OC(C)=O)C3=C(C)[C@@H](OC(=O)[C@H](O)[C@@H](NC(=O)c4ccccc4)c4ccccc4)C[C@]2(O)C3(C)C)c1 | 0.27 relative to paclitaxel | 0.35 relative to paclitaxel | 0.22 relative to paclitaxel | 0.71 | 0.095 relative to paclitaxel | 0.5 | –
CC(=O)O[C@H]1C(=O)[C@@]2(C)[C@H]([C@H](OC(=O)c3cc(Cl)cc(Cl)c3)[C@]3(O)C[C@H](OC(=O)[C@H](O)[C@@H](NC(=O)c4ccccc4)c4ccccc4)C(C)=C1C3(C)C)[C@]1(OC(C)=O)CO[C@@H]1C[C@@H]2O | 0.67 relative to paclitaxel | 0.51 relative to paclitaxel | 0.91 relative to paclitaxel | 0.48 | 0.38 relative to paclitaxel | 0.44 | –
CC(=O)O[C@H]1C(=O)[C@@]2(C)[C@H]([C@H](OC(=O)c3cccc(C#N)c3)[C@]3(O)C[C@H](OC(=O)[C@H](O)[C@@H](NC(=O)c4ccccc4)c4ccccc4)C(C)=C1C3(C)C)[C@]1(OC(C)=O)CO[C@@H]1C[C@@H]2O | – | 1.1 relative to paclitaxel | 0.63 relative to paclitaxel | 1.3 | 0.32 relative to paclitaxel | 1 | –
CC(=O)O[C@H]1C(=O)[C@@]2(C)[C@H]([C@H](OC(=O)c3cccc(Br)c3)[C@]3(O)C[C@H](OC(=O)[C@H](O)[C@@H](NC(=O)c4ccccc4)c4ccccc4)C(C)=C1C3(C)C)[C@]1(OC(C)=O)CO[C@@H]1C[C@@H]2O | – | 0.32 relative to paclitaxel | 0.24 relative to paclitaxel | 0.42 | 0.32 relative to paclitaxel | 0.8 | –
CC(=O)O[C@H]1C(=O)[C@@]2(C)[C@H]([C@H](OC(=O)c3cccc(C(F)(F)F)c3)[C@]3(O)C[C@H](OC(=O)[C@H](O)[C@@H](NC(=O)c4ccccc4)c4ccccc4)C(C)=C1C3(C)C)[C@]1(OC(C)=O)CO[C@@H]1C[C@@H]2O | 0.67 relative to paclitaxel | 3 relative to paclitaxel | > 1.7 relative to paclitaxel | – | 1.4 relative to paclitaxel | 1.3 | 6.7 relative to paclitaxel
CC(=O)O[C@H]1C(=O)[C@@]2(C)[C@H]([C@H](OC(=O)c3cc(F)ccc3F)[C@]3(O)C[C@H](OC(=O)[C@H](O)[C@@H](NC(=O)c4ccccc4)c4ccccc4)C(C)=C1C3(C)C)[C@]1(OC(C)=O)CO[C@@H]1C[C@@H]2O | 0.67 relative to paclitaxel | 0.44 relative to paclitaxel | 0.29 relative to paclitaxel | 0.57 | 0.67 relative to paclitaxel | 0.34 | –
COc1cc(C(=O)O[C@H]2[C@@H]3[C@]4(OC(C)=O)CO[C@@H]4C[C@H](O)[C@@]3(C)C(=O)[C@H](OC(C)=O)C3=C(C)[C@@H](OC(=O)[C@H](O)[C@@H](NC(=O)c4ccccc4)c4ccccc4)C[C@]2(O)C3(C)C)cc(OC)c1OC | > 3.3 relative to paclitaxel | 110 relative to paclitaxel | > 1.7 relative to paclitaxel | – | > 48 relative to paclitaxel | 32 | > 8.9 relative to paclitaxel
CC(=O)O[C@H]1C(=O)[C@@]2(C)[C@H]([C@H](OC(=O)c3cccc(F)c3F)[C@]3(O)C[C@H](OC(=O)[C@H](O)[C@@H](NC(=O)c4ccccc4)c4ccccc4)C(C)=C1C3(C)C)[C@]1(OC(C)=O)CO[C@@H]1C[C@@H]2O | – | 0.55 relative to paclitaxel | > 1.7 relative to paclitaxel | – | 14 relative to paclitaxel | 0.8 | > 8.9 relative to paclitaxel
CC(=O)O[C@H]1C(=O)[C@@]2(C)[C@H]([C@H](OC(=O)c3ccccc3N=[N+]=[N-])[C@]3(O)C[C@H](OC(=O)[C@H](O)[C@@H](NC(=O)c4ccccc4)c4ccccc4)C(C)=C1C3(C)C)[C@]1(OC(C)=O)CO[C@@H]1C[C@@H]2O | – | 0.36 relative to paclitaxel | 0.38 relative to paclitaxel | 0.67 | 0.77 relative to paclitaxel | 0.7 | –
CC(=O)O[C@H]1C(=O)[C@@]2(C)[C@H]([C@H](OC(=O)c3ccc(Cl)cc3)[C@]3(O)C[C@H](OC(=O)[C@H](O)[C@@H](NC(=O)c4ccccc4)c4ccccc4)C(C)=C1C3(C)C)[C@]1(OC(C)=O)CO[C@@H]1C[C@@H]2O | 1.3 relative to paclitaxel | – | > 1.7 relative to paclitaxel | – | 7.6 relative to paclitaxel | – | > 8.9 relative to paclitaxel
CC(=O)O[C@H]1C(=O)[C@@]2(C)[C@H]([C@H](OC(=O)c3ccc(O)cc3)[C@]3(O)C[C@H](OC(=O)[C@H](O)[C@@H](NC(=O)c4ccccc4)c4ccccc4)C(C)=C1C3(C)C)[C@]1(OC(C)=O)CO[C@@H]1C[C@@H]2O | 3 relative to paclitaxel | 52 relative to paclitaxel | > 1.7 relative to paclitaxel | – | 31 relative to paclitaxel | 19 | > 8.9 relative to paclitaxel
COc1cccc(C(=O)O[C@H]2[C@@H]3[C@]4(OC(C)=O)CO[C@@H]4C[C@H](O)[C@@]3(C)C(=O)[C@H](OC(C)=O)C3=C(C)[C@@H](OC(=O)[C@H](O)[C@@H](NC(=O)c4ccccc4)c4ccccc4)C[C@]2(O)C3(C)C)c1OC | > 3.3 relative to paclitaxel | 59 relative to paclitaxel | > 1.7 relative to paclitaxel | – | > 48 relative to paclitaxel | > 270 | > 8.9 relative to paclitaxel
CC(=O)O[C@H]1C(=O)[C@@]2(C)[C@H]([C@H](OC(=O)c3cc(F)cc(F)c3)[C@]3(O)C[C@H](OC(=O)[C@H](O)[C@@H](NC(=O)c4ccccc4)c4ccccc4)C(C)=C1C3(C)C)[C@]1(OC(C)=O)CO[C@@H]1C[C@@H]2O | – | 0.36 relative to paclitaxel | 0.29 relative to paclitaxel | 1.1 | 0.12 relative to paclitaxel | 0.6 | –
